According to ChEMBL document CHEMBL4422685, “Design, synthesis and evaluation of a series of 5-methoxy-2,3-naphthalimide derivatives as AcrB inhibitors for the reversal of bacterial resistance” (Bioorg Med Chem Lett, 2019):
In brackets after ≈: the same amount, converted by molar mass. Activity calls are given as the source filed them. No cut-off for these calls is given here.

Legend:
[1] = Solubility of the compound in DMSO; assay type: physicochemical
[2] = target: T1, Multidrug efflux pump subunit AcrB (Escherichia coli (strain K12)) (UniProt P31224); test: Inhibition of AcrB in wild-type drug-resistant Escherichia coli BW2113 assessed as potentiation of chloramphenicol-induced antimicrobial activity by measuring chloramphenicol MIC at 16 ug/ml by checkerboard titration method (Rvb =16 ug/ml)
T1 sequence (whole entry): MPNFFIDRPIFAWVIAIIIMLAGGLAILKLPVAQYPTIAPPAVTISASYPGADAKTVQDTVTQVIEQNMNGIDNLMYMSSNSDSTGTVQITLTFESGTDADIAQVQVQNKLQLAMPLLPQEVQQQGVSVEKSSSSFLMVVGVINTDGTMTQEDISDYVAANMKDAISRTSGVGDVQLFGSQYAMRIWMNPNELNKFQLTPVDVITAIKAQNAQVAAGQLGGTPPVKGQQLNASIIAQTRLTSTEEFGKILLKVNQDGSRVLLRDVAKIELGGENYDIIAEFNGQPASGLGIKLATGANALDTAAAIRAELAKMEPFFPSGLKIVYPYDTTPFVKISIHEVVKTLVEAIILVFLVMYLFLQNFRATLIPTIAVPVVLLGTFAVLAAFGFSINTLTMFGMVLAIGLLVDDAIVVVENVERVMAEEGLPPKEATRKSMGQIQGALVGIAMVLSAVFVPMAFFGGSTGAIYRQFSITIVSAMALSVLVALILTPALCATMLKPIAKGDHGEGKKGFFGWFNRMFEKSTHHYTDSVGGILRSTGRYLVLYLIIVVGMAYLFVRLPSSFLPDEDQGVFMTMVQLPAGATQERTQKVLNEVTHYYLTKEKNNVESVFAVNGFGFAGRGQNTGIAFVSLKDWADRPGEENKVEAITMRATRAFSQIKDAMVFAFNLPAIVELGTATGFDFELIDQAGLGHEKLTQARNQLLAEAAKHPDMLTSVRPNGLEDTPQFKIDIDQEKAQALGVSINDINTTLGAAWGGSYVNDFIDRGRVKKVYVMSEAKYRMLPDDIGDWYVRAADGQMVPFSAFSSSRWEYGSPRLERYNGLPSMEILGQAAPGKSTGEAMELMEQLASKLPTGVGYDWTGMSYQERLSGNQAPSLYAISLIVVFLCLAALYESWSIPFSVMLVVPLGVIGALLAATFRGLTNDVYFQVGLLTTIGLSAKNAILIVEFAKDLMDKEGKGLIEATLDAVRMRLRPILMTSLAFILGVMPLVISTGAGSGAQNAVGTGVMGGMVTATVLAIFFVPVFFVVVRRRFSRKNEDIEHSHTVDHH

[3] = target: T1, Multidrug efflux pump subunit AcrB (Escherichia coli (strain K12)); test: Inhibition of AcrB in wild-type drug-resistant Escherichia coli […] assessed as potentiation of levofloxacin-induced antimicrobial activity by measuring levofloxacin MIC at 8 ug/ml by checkerboard titration method (reference value: 0.063 ug/ml)
[4] = target: T1, Multidrug efflux pump subunit AcrB (Escherichia coli (strain K12)); test: Inhibition of AcrB in wild-type drug-resistant Escherichia coli […] assessed as potentiation of erythromycin-induced antimicrobial activity by measuring erythromycin MIC at 64 ug/ml by checkerboard titration method (reference value: 64 ug/ml)
[5] = target: T1, Multidrug efflux pump subunit AcrB (Escherichia coli (strain K12)); test: Inhibition of AcrB in wild-type drug-resistant Escherichia coli […] assessed as potentiation of tetraphenyl phosphonium chloride-induced antimicrobial activity by measuring tetraphenyl phosphonium chloride MIC at 128 ug/ml by checkerboard titration method (reference value: 1024 ug/ml)
[6] = target: T1, Multidrug efflux pump subunit AcrB (Escherichia coli (strain K12)); test: Inhibition of AcrB in wild-type drug-resistant Escherichia coli […] assessed as potentiation of tetraphenyl phosphonium chloride-induced antimicrobial activity by measuring tetraphenyl phosphonium chloride MIC at 16 ug/ml by checkerboard titration method (reference value: 1024 ug/ml)
[7] = target: T1, Multidrug efflux pump subunit AcrB (Escherichia coli (strain K12)); test: Inhibition of AcrB in wild-type drug-resistant Escherichia coli […] assessed as potentiation of levofloxacin-induced antimicrobial activity by measuring levofloxacin MIC at 16 ug/ml by checkerboard titration method (reference value: 0.063 ug/ml)
[8] = target: T1, Multidrug efflux pump subunit AcrB (Escherichia coli (strain K12)); test: Inhibition of AcrB in wild-type drug-resistant Escherichia coli […] assessed as potentiation of tetraphenyl phosphonium chloride-induced antimicrobial activity by measuring tetraphenyl phosphonium chloride MIC at 8 ug/ml by checkerboard titration method (reference value: 1024 ug/ml)
[9] = target: T1, Multidrug efflux pump subunit AcrB (Escherichia coli (strain K12)); test: Inhibition of AcrB in wild-type drug-resistant Escherichia coli […] assessed as potentiation of chloramphenicol-induced antimicrobial activity by measuring chloramphenicol MIC at 8 ug/ml by checkerboard titration method (Rvb =16 ug/ml)
[10] = target: T1, Multidrug efflux pump subunit AcrB (Escherichia coli (strain K12)); test: Inhibition of AcrB in wild-type drug-resistant Escherichia coli […] assessed as potentiation of erythromycin-induced antimicrobial activity by measuring erythromycin MIC at 16 ug/ml by checkerboard titration method (reference value: 64 ug/ml)
[11] = target: T1, Multidrug efflux pump subunit AcrB (Escherichia coli (strain K12)); test: Inhibition of AcrB in wild-type drug-resistant Escherichia coli […] assessed as potentiation of chloramphenicol-induced antimicrobial activity by measuring chloramphenicol MIC at 32 ug/ml by checkerboard titration method (Rvb =16 ug/ml)
Escherichia coli [12] = test: Toxicity against AcrB deficient Escherichia coli AcrB lacking at 128 ug/ml; assay type: organism-based; conditions: in vivo
Procedure, shortened: (§1)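 MIC determination against wild-type resistant E. coli BW25113 and an isogenic acrB-deleted strain; highest concentration tested 128 mg/L.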

[13] = target: T1, Multidrug efflux pump subunit AcrB (Escherichia coli (strain K12)); test: Inhibition of AcrB in wild-type drug-resistant Escherichia coli […] assessed as potentiation of tetraphenyl phosphonium chloride-induced antimicrobial activity by measuring tetraphenyl phosphonium chloride MIC at 32 ug/ml by checkerboard titration method (reference value: 1024 ug/ml)
[14] = target: T1, Multidrug efflux pump subunit AcrB (Escherichia coli (strain K12)); test: Inhibition of AcrB in wild-type drug-resistant Escherichia coli […] assessed as potentiation of levofloxacin-induced antimicrobial activity by measuring levofloxacin MIC at 64 ug/ml by checkerboard titration method (reference value: 0.063 ug/ml)
[15] = target: T1, Multidrug efflux pump subunit AcrB (Escherichia coli (strain K12)); test: Inhibition of AcrB in wild-type drug-resistant Escherichia coli […] assessed as potentiation of erythromycin-induced antimicrobial activity by measuring erythromycin MIC at 128 ug/ml by checkerboard titration method (reference value: 64 ug/ml)
[16] = target: T1, Multidrug efflux pump subunit AcrB (Escherichia coli (strain K12)); test: Inhibition of AcrB in wild-type drug-resistant Escherichia coli […] assessed as potentiation of chloramphenicol-induced antimicrobial activity by measuring chloramphenicol MIC at 64 ug/ml by checkerboard titration method (Rvb =16 ug/ml)
[17] = target: T1, Multidrug efflux pump subunit AcrB (Escherichia coli (strain K12)); test: Inhibition of AcrB in wild-type drug-resistant Escherichia coli […] assessed as potentiation of levofloxacin-induced antimicrobial activity by measuring levofloxacin MIC at 32 ug/ml by checkerboard titration method (reference value: 0.063 ug/ml)
[18] = target: T1, Multidrug efflux pump subunit AcrB (Escherichia coli (strain K12)); test: Inhibition of AcrB in wild-type drug-resistant Escherichia coli […] assessed as potentiation of chloramphenicol-induced antimicrobial activity by measuring chloramphenicol MIC at 128 ug/ml by checkerboard titration method (Rvb =16 ug/ml)
[19] = target: T1, Multidrug efflux pump subunit AcrB (Escherichia coli (strain K12)); test: Inhibition of AcrB in wild-type drug-resistant Escherichia coli […] assessed as potentiation of levofloxacin-induced antimicrobial activity by measuring levofloxacin MIC at 128 ug/ml by checkerboard titration method (reference value: 0.063 ug/ml)
[20] = target: T1, Multidrug efflux pump subunit AcrB (Escherichia coli (strain K12)); test: Inhibition of AcrB in wild-type drug-resistant Escherichia coli […] assessed as potentiation of erythromycin-induced antimicrobial activity by measuring erythromycin MIC at 8 ug/ml by checkerboard titration method (reference value: 64 ug/ml)
[21] = target: T1, Multidrug efflux pump subunit AcrB (Escherichia coli (strain K12)); test: Inhibition of AcrB in wild-type drug-resistant Escherichia coli […] assessed as potentiation of tetraphenyl phosphonium chloride-induced antimicrobial activity by measuring tetraphenyl phosphonium chloride MIC at 64 ug/ml by checkerboard titration method (reference value: 1024 ug/ml)
Escherichia coli [22] = test: Toxicity against wild-type drug-resistant Escherichia coli […] at 128 ug/ml; assay type: organism-based; conditions: in vivo; procedure, shortened: as §1
[23] = target: T1, Multidrug efflux pump subunit AcrB (Escherichia coli (strain K12)); test: Inhibition of AcrB in wild-type drug-resistant Escherichia coli […] assessed as potentiation of erythromycin-induced antimicrobial activity by measuring erythromycin MIC at 32 ug/ml by checkerboard titration method (reference value: 64 ug/ml)
Escherichia coli [24] = test: Antimicrobial activity against AcrB deficient Escherichia coli; assay type: functional
[25] = target: T1, Multidrug efflux pump subunit AcrB (Escherichia coli (strain K12)); test: Inhibition of AcrB in wild-type drug-resistant Escherichia coli […] assessed as reduction in glucose-induced nile red efflux at 200 uM by fluorescence assay
Procedure, shortened: (§2)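 E. coli cells (wild-type resistant with active pump, acrB-deleted, or wild-type plus compound) preloaded with Nile Red before fluorescence recording. Efflux triggered at 100 s by adding 0.2% glucose. Fluorescence traces followed; experiments with different cell batches on three different days.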

Escherichia coli [26] = test: Induction of Escherichia coli outer membrane permeabilization assessed as increase in nitrocefin hydrolysis at 128 ug/ml by spectroscopic method; assay type: organism-based
[27] = target: T1, Multidrug efflux pump subunit AcrB (Escherichia coli (strain K12)); test: Inhibition of AcrB in wild-type drug-resistant Escherichia coli […] assessed as reduction in glucose-induced nile red efflux at 500 uM by fluorescence assay; procedure, shortened: as §2

COc1cccc2cc3c(cc12)C(=O)N(c1ccc(C(C)C)cc1)C3=O
solubility [1]: Insoluble

COc1cccc2cc3c(cc12)C(=O)N(CCc1ccccc1Cl)C3=O
solubility [1]: Insoluble

CCc1ccc(N2C(=O)c3cc4cccc(OC)c4cc3C2=O)cc1
solubility [1]: Insoluble

COc1cccc2cc3c(cc12)C(=O)N(c1ccccc1C(F)(F)F)C3=O
solubility [1]: Insoluble

COc1cccc2cc3c(cc12)C(=O)N(Cc1ccccc1Cl)C3=O
MIC [2]: 16 µg/mL
MIC [3]: 0.063 µg/mL
MIC [4]: 64 µg/mL
MIC [5]: 512 µg/mL
MIC [6]: 1020 µg/mL
MIC [7]: 0.063 µg/mL
MIC [8]: 1020 µg/mL
MIC [9]: 16 µg/mL
MIC [10]: 64 µg/mL
MIC [11]: 16 µg/mL
Activity (Escherichia coli [12]): Non-Toxic
MIC [13]: 1020 µg/mL
MIC [14]: 0.063 µg/mL
MIC [15]: 32 µg/mL
MIC [16]: 16 µg/mL
MIC [17]: 0.063 µg/mL
MIC [18]: 16 µg/mL
MIC [19]: 0.063 µg/mL
MIC [20]: 64 µg/mL
MIC [21]: 1020 µg/mL
Activity (Escherichia coli [22]): Non-Toxic
MIC [23]: 64 µg/mL

CC[C@H]1OC(=O)[C@H](C)[C@@H](O[C@H]2C[C@@](C)(OC)[C@@H](O)[C@H](C)O2)[C@H](C)[C@@H](O[C@@H]2O[C@H](C)C[C@H](N(C)C)[C@H]2O)[C@](C)(O)C[C@@H](C)C(=O)[C@H](C)[C@@H](O)[C@]1(C)O [ERYTHROMYCIN]
MIC (Escherichia coli [24]): 64 µg/mL (≈ 87.2 µM)

CCCCc1ccc(N2C(=O)c3cc4cccc(OC)c4cc3C2=O)cc1
solubility [1]: Insoluble

COc1ccccc1N1C(=O)c2cc3cccc(OC)c3cc2C1=O
solubility [1]: Insoluble

COc1cccc2cc3c(cc12)C(=O)N(c1cccc(C)c1)C3=O
solubility [1]: Insoluble

COc1cccc2cc3c(cc12)C(=O)N(CCc1ccc(F)cc1)C3=O
solubility [1]: Insoluble

COc1cccc2cc3c(cc12)C(=O)N(Cc1ccc(F)cc1)C3=O
solubility [1]: Insoluble

[Cl-].c1ccc([P+](c2ccccc2)(c2ccccc2)c2ccccc2)cc1 [TETRAPHENYLPHOSPHONIUM CHLORIDE]
MIC (Escherichia coli [24]): 32 µg/mL

COc1cccc(N2C(=O)c3cc4cccc(OC)c4cc3C2=O)c1
solubility [1]: Insoluble

COc1cccc2cc3c(cc12)C(=O)N(Cc1ccc(C)cc1)C3=O
solubility [1]: Insoluble

COc1cccc2cc3c(cc12)C(=O)N(Cc1ccc(Cl)cc1)C3=O
solubility [1]: Insoluble

C[C@H]1COc2c(N3CCN(C)CC3)c(F)cc3c(=O)c(C(=O)O)cn1c23.C[C@H]1COc2c(N3CCN(C)CC3)c(F)cc3c(=O)c(C(=O)O)cn1c23.O [LEVOFLOXACIN]
MIC (Escherichia coli [24]): 0.0039 µg/mL

COc1cccc2cc3c(cc12)C(=O)N(C(C)(C)C)C3=O
MIC [2]: 16 µg/mL
MIC [3]: 0.063 µg/mL
MIC [4]: 32 µg/mL
MIC [5]: 512 µg/mL
MIC [6]: 1020 µg/mL
MIC [7]: 0.063 µg/mL
MIC [8]: 1020 µg/mL
MIC [9]: 16 µg/mL
MIC [10]: 64 µg/mL
MIC [11]: 16 µg/mL
inhibition [25]: Active
Activity (Escherichia coli [26]): Non-Toxic
inhibition [27]: 100%
Activity (Escherichia coli [12]): Non-Toxic
MIC [13]: 1020 µg/mL
MIC [14]: 0.063 µg/mL
MIC [15]: 32 µg/mL
MIC [16]: 16 µg/mL
MIC [17]: 0.063 µg/mL
MIC [18]: 16 µg/mL
MIC [19]: 0.063 µg/mL
MIC [20]: 64 µg/mL
MIC [21]: 1020 µg/mL
Activity (Escherichia coli [22]): Non-Toxic
MIC [23]: 64 µg/mL
